From ChEMBL document CHEMBL4665652, “Discovery of novel quinoline sulphonamide derivatives as potent, selective and orally active RORγ inverse agonists” (Bioorg Med Chem Lett, 2019)

What was measured:
Cytochrome P450 2C9 = Cytochrome P450 2C9 (Homo sapiens, UniProt P11712); experiment: Drug metabolism assessed as CYP2C9 (unknown origin) mediated metabolite formation; type: ADME
Cytochrome P450 3A4 = Cytochrome P450 3A4 (Homo sapiens, UniProt P08684); experiment: Drug metabolism assessed as CYP3A4 (unknown origin) mediated metabolite formation; type: ADME
CYP2C9 = CYP2C9 (Homo sapiens, UniProt P11712); experiment: Inhibition of CYP2C9 (unknown origin) at 1 uM relative to control; type: ADME
[1] = Half life in mouse at 100 mg/kg, po; type: ADME, organism-based; conditions: in vivo
Procedure, shortened: (§1)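 Oral ascending-dose PK in mice at 100 mg/kg (ratios against 10 mg/kg), given as a suspension in 1% methylcellulose 400cp + 0.1% Poloxamer. Cmax, AUClast and t1/2 come from plasma profiles.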

[2] = AUClast in mouse at 100 mg/kg, po; type: ADME, organism-based; parameters: time 0 - last, route oral, dose 100 mg/kg; conditions: in vivo; procedure, shortened: as §1
[3] = Ratio of AUClast in mouse at 100 mg/kg, po to AUClast in mouse at 10 mg/kg, po; type: ADME, organism-based; conditions: in vivo
Procedure, shortened: (§2)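 Mice dosed orally at 10, 30 or 100 mg/kg as a suspension in 1% methylcellulose 400cp + 0.1% Poloxamer (188). Tmax, Cmax, AUClast and oral t1/2 were taken from plasma concentration–time profiles. Ratios are the value at each dose over the value at 10 mg/kg.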

[4] = Cmax in mouse at 100 mg/kg, po; type: ADME, organism-based; parameters: route oral, dose 100 mg/kg; conditions: in vivo; procedure, shortened: as §1
[5] = Tmax in mouse at 100 mg/kg, po; type: ADME, organism-based; conditions: in vivo
Procedure, shortened: (§3)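 Mice dosed orally with an ascending-dose series at 10, 30 and 100 mg/kg. Compound given as a suspension in 1% methylcellulose 400cp + 0.1% poloxamer. Plasma Tmax taken from the concentration profiles. The Cmax ratio is expressed relative to the 10 mg/kg dose.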

[6] = Ratio of AUClast in mouse at 30 mg/kg, po to AUClast in mouse at 10 mg/kg, po; type: ADME, organism-based; conditions: in vivo; procedure, shortened: as §2
[7] = Ratio of Cmax in mouse at 30 mg/kg, po to Cmax in mouse at 10 mg/kg, po; type: ADME, organism-based; conditions: in vivo; procedure, shortened: as §3
[8] = Cmax in mouse at 30 mg/kg, po; type: ADME, organism-based; parameters: route oral, dose 30 mg/kg; conditions: in vivo; procedure, shortened: as §2
Mus musculus [9] = experiment: Immunosuppressive activity in PLP (139 to 151 residues)-induced experimental autoimmune encephalomyelitis mouse model assessed as reduction in disease onset at 100 mg/kg, po administered bid starting from immunization relative to control; type: functional
Procedure, shortened: (§4)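 EAE induced in mice by immunization with proteolipid protein peptide PLP139-151; ascending paralysis develops 10–12 days post-immunization. Compound dosed orally b.i.d. starting from immunization. Disease onset/incidence scored relative to control.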

Mus musculus [10] = experiment: Immunosuppressive activity in PLP (139 to 151 residues)-induced experimental autoimmune encephalomyelitis mouse model assessed as reduction in disease onset at 60 mg/kg, po administered bid starting from immunization relative to control; type: functional; procedure, shortened: as §4
[11] = (§5) In vivo inverse agonist activity at RORgamma in MOG(35-55) peptide/PTX-induced mechanistic C57BL/6 mouse model assessed as anti-CD3 induced IL-2 level in serum at 10 mg/kg, po dosed for 5 days during MOG/PTX priming and followed by 45 mins prior to anti-CD3 challenge and measured after 2 hrs relative to control; type: functional; conditions: time 5 day
Procedure, shortened: (§6)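 Mice immunized with mouse MOG35-55 peptide plus pertussis toxin. After 5 days, compound given orally as a suspension in methylcellulose 400cp + 1% poloxamer, 45 min before an anti-CD3 challenge. Circulating cytokines measured 2 h later. Comparison vs vehicle by Dunnett post test.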

[12] = as §5, with “IFNgamma” for “IL-2”, “30” for “10”; type: functional; conditions: time 5 day; procedure, shortened: as §6
[13] = as §5, with “IL-6” for “IL-2”; type: functional; conditions: time 5 day; procedure, shortened: as §6
[14] = as §5, with “IL-22” for “IL-2”, “100” for “10”; type: functional; conditions: time 5 day; procedure, shortened: as §6
[15] = as §5, with “IL-22” for “IL-2”, “30” for “10”; type: functional; conditions: time 5 day; procedure, shortened: as §6
[16] = as §5, with “IL-17A” for “IL-2”, “30” for “10”; type: functional; conditions: time 5 day; procedure, shortened: as §6
[17] = Half life in mouse at 1 mg/kg, iv; type: ADME, organism-based; conditions: in vivo
Procedure, shortened: (§7)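 Mouse PK with iv 1 mg/kg and po 10 mg/kg, oral dose as a suspension in 1% methylcellulose 400cp + 0.1% Poloxamer 188. Plasma clearance (total and unbound), iv t1/2 and oral bioavailability F were derived from the iv and po profiles.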

[18] = Oral bioavailability in mouse at 10 mg/kg; type: ADME, organism-based; conditions: in vivo; procedure, shortened: as §7
[19] = Cmax in mouse at 10 mg/kg, po; type: ADME, organism-based; parameters: route oral, dose 10 mg/kg; conditions: in vivo; procedure, shortened: as §2
[20] = Tmax in mouse at 10 mg/kg, po; type: ADME, organism-based; conditions: in vivo; procedure, shortened: as §3
[21] = target: T1, Nuclear receptor ROR-gamma (Homo sapiens, UniProt P51449); experiment: Inverse agonist activity at pSG5GAL4-DBD/LBD fused human RORgamma receptor expressed in COS7 cells co-expressing 5 copies of GAL4 response element after 18 hrs by luciferase reporter gene based assay; type: cell-based
T1 sequence (P51449 whole entry): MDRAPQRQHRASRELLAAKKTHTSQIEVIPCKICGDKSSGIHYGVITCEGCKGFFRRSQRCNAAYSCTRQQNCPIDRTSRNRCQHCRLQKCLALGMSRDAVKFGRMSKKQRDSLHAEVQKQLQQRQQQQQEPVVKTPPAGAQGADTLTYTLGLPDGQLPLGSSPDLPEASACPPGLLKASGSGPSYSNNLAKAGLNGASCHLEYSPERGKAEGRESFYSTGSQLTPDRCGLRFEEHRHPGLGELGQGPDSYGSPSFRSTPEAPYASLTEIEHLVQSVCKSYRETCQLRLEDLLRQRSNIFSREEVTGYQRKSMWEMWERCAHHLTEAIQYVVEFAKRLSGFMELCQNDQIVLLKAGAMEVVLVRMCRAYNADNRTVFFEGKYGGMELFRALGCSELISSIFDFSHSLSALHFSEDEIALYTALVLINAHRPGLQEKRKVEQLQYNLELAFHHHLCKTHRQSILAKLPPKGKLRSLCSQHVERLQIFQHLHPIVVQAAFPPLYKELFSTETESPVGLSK

[22] = as §5, with “TNFalpha” for “IL-2”; type: functional; conditions: time 5 day; procedure, shortened: as §6
[23] = as §5, with “TNFalpha” for “IL-2”, “100” for “10”; type: functional; conditions: time 5 day; procedure, shortened: as §6
Mus musculus [24] = experiment: In vivo inverse agonist activity at RORgamma in po dosed MOG(35-55) peptide/PTX-induced mechanistic C57BL/6 mouse model assessed as anti-CD3 induced IL-17A level in serum dosed for 5 days during MOG/PTX priming and followed by 45 mins prior to anti-CD3 challenge and measured after 2 hrs relative to control; type: functional, organism-based; conditions: dose mg/kg 10-100, time 5.0 day; procedure, shortened: as §6

Cytochrome P450 3A4, sequence (P08684 whole entry): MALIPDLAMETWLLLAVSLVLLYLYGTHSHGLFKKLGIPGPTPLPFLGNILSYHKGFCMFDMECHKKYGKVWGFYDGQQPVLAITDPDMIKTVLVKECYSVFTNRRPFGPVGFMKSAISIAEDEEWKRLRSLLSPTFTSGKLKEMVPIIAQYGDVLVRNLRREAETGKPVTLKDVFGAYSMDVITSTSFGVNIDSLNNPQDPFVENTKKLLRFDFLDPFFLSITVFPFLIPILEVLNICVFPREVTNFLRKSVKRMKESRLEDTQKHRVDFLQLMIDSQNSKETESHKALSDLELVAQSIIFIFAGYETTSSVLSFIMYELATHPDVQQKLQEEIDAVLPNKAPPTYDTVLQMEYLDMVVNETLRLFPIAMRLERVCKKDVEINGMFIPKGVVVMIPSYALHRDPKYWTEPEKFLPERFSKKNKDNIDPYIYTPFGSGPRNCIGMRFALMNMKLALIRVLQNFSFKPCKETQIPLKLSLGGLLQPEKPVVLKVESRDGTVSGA
Cytochrome P450 2C9, sequence (P11712 whole entry): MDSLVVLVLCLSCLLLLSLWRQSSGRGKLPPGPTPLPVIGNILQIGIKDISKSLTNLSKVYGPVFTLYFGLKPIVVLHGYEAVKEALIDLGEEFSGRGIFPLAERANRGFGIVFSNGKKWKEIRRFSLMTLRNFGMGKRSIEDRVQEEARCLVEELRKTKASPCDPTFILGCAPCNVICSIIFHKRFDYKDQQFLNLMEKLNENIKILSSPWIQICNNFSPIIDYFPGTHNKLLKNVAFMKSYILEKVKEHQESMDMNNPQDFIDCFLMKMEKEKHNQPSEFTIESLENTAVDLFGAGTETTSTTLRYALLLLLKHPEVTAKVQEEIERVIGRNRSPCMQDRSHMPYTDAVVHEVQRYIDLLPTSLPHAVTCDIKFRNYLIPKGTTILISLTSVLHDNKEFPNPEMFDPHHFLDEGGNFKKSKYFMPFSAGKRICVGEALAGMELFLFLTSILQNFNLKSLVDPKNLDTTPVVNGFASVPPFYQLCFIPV
CYP2C9, sequence (P11712 whole entry): as above

## CNC(=O)[C@@H]1CCCN1S(=O)(=O)c1ccc(Cl)c(COc2cccc3c(-c4cncn4C)cc(C(C)C)nc23)c1Cl
Cytochrome P450 2C9
  Fm: 6%
Cytochrome P450 3A4
  Fm: 87%
CYP2C9
  inhibition at 1 µM: 100%
[1]
  half-life: 132 min
[2]
  AUC(0-t): 270 µg·h/mL
[3]
  Ratio: 58
[4]
  Cmax: 27500 ng/mL
[5]
  Tmax: 3 h
[6]
  Ratio: 8.8
[7]
  Ratio: 3.5
[8]
  Cmax: 11800 ng/mL
Mus musculus [9]
  inhibition in vivo at 100 mg/kg: 76%
Mus musculus [10]
  inhibition in vivo at 60 mg/kg: 81%
[11]
  Activity: -39%
[12]
  Activity: -45%
[13]
  Activity: -29%
[14]
  Activity: -45%
[15]
  Activity: -46%
[16]
  Activity: -52%
[17]
  half-life: 9.6 min
[18]
  bioavailability: 64%
[19]
  Cmax: 3320 ng/mL
[20]
  Tmax: 15 min
[21]
  EC50: 220 nM
[22]
  Activity: -22%
[23]
  Activity: -32%
Mus musculus [24]
  Activity: Dose-dependent effect
